Data: ChEMBL document CHEMBL1131111, “Synthesis and anti-HIV-1 activity of novel 2,3-dihydro-7H-thiazolo[3,2-a]pyrimidin-7-ones” (1998)

Columns and labels:
Format in all cases: functional
[1] = test system: Human immunodeficiency virus 1; assay: Effective dose required for 50% inhibition of HIV-1 antigen production in MT-4 cultures
[2] = test system: MT4; assay: Cytotoxic dose required to reduce the proliferation of normal uninfected MT-4 cells by 50%; details: Homo sapiens, read-out: CD50 (the source's name)
In short: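 Cytotoxicity scored as concentration-dependent inhibition of proliferation of uninfected MT-4 cells by MTT assay. Cells grown in RPMI 1640 + 10% heat-inactivated FCS. CD50 is the mean of three independent determinations.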

[3] = test system: MT4; assay: Selectivity index is the ratio between CD50 and IC50 values of the compound
In short: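 Selectivity index calculated as CD50 (MTT, uninfected MT-4 cells) divided by ED50 (HIV-1 antigen ELISA, infected MT-4 cultures). Each value is the mean of three independent determinations.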

In the case of `C=CCSc1nc(O)c(CC)c(Cc2ccccc2)n1`, the ED50 [1] is reported as 1.5 µM, the CC50 [2] is reported as > 100 µM and the SI [3] is reported as >67.

In the case of `COC(CSc1nc(O)c(C(C)C)c(Cc2ccccc2)n1)OC`, the ED50 [1] is reported as 4 µM, the CC50 [2] is reported as 32 µM and the SI [3] is reported as 8.

`Cc1cn([C@H]2C[C@H](N=[N+]=[N-])[C@@H](CO)O2)c(=O)[nH]c1=O` [ZIDOVUDINE] showed an ED50 [1] of 0.04 µM, a CC50 [2] of 52 µM and an SI [3] of 1300.

Work on `CCc1c(O)nc(SCC2OCCO2)nc1Cc1cc(C)cc(C)c1` yielded an ED50 [1] of 3 µM, a CC50 [2] of 37 µM and an SI [3] of 12.

For `CCc1c(Cc2cc(C)cc(C)c2)n2c(nc1=O)SCC2OC` (configuration not stated), the ED50 [1] was 3 µM, the CC50 [2] was > 100 µM and the SI [3] was >33.

With `CCOCn1c(Cc2ccccc2)c(C(C)C)c(=O)[nH]c1=O` [EMIVIRINE] the ED50 [1] was 0.005 µM and the SI [3] was 28000.

In the case of `CCOC1CSc2nc(=O)c(C(C)C)c(Cc3ccccc3)n21` (configuration not stated), the ED50 [1] is reported as 100 µM, the CC50 [2] is reported as > 100 µM and the SI [3] is reported as >1.

In the case of `CCOC(CSc1nc(O)c(CC)c(Cc2cc(C)cc(C)c2)n1)OCC`, the ED50 [1] is reported as 21 µM, the CC50 [2] is reported as > 100 µM and the SI [3] is reported as >5.

In the case of `CCc1c(Cc2cc(C)cc(C)c2)n2c(nc1=O)SCC2OCCO` (configuration not stated), the ED50 [1] is reported as 19 µM, the CC50 [2] is reported as > 100 µM and the SI [3] is reported as >5.

`CCc1c(O)nc(SCC(OC)OC)nc1Cc1cccc2ccccc12` was tested, and the ED50 [1] was 32 µM, the CC50 [2] was > 100 µM and the SI [3] was >3.

In the case of `CCOC1CSc2nc(=O)c(CC)c(Cc3cc(C)cc(C)c3)n21` (configuration not stated), the ED50 [1] is reported as 0.7 µM, the CC50 [2] is reported as > 100 µM and the SI [3] is reported as >140.

`CCc1c(Cc2cc(C)cc(C)c2)n2c(nc1=O)SCC2CBr` (configuration not stated) showed an ED50 [1] of 2.8 µM, a CC50 [2] of 46 µM and an SI [3] of 16.

In the case of `CCc1c(Cc2ccccc2)n2c(nc1=O)SCC2OC` (configuration not stated), the ED50 [1] is reported as 36 µM, the CC50 [2] is reported as > 100 µM and the SI [3] is reported as >3.

In the case of `CCOC1CSc2nc(=O)c(CC)c(Cc3ccccc3)n21` (configuration not stated), the ED50 [1] is reported as 46 µM, the CC50 [2] is reported as > 100 µM and the SI [3] is reported as >2.

Work on `C=CCSc1nc(O)c(CC)c(Cc2cc(C)cc(C)c2)n1` yielded an ED50 [1] of 2 µM, a CC50 [2] of 68 µM and an SI [3] of 34.

In the case of `C=CCSc1nc(O)c(C(C)C)c(Cc2ccccc2)n1`, the ED50 [1] is reported as 1.5 µM, the CC50 [2] is reported as > 100 µM and the SI [3] is reported as >67.
